Key:
Cavia porcellus [1] = organism: Cavia porcellus; experiment: In vitro nitric oxide release incubated in the presence of N-acetyl-cysteamine in phosphate buffer; format: functional
Summary of the method: (§1)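 Compound (0.0075 mmol) stirred under argon at 37 °C for 1 h in 0.1 M phosphate buffer pH 7.40/acetonitrile 1:1; line 6 with N-acetylcysteamine 1 equiv per ONO2, line 5 without. After air exposure, Griess reagent 10 min, A540; nitrite quantified against 3–24 µM NaNO2 standards; % NO from one ONO2, control without compound, n = 3.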

Cavia porcellus [2] = organism: Cavia porcellus; experiment: In vitro nitric oxide release incubated in the absence of N-acetyl-cysteamine in phosphate buffer; format: functional; summary of the method: as §1

Structure (SMILES): O=[N+]([O-])OCC(CO[N+](=O)[O-])O[N+](=O)[O-] [NITROGLYCERIN]
- Release (Cavia porcellus [1]): 5.3%
- Release (Cavia porcellus [2]): 0.18%

Reference: ChEMBL document CHEMBL1148296, “Syntheses, calcium channel agonist-antagonist modulation activities, and nitric oxide release studies of nitrooxyalkyl 1,4-dihydro-2,6-dimethyl-3-nitro-4-(2,1,3-benzoxadiazol-4-yl)pyridine-5-carboxylate racemates, enantiomers, and diastereomers” (J Med Chem, 2004)
